SMILES strings stand for the structures. In brackets after ≈: the same amount, converted by molar mass.

What all share (format): functional
Assay [1] concerns Staphylococcus aureus. In words: Antibacterial activity against laboratory-derived Staphylococcus aureus isolate 29213-3 harboring ribosomal protein L3 deltaPhe127-His146 mutant by broth microdilution method. The method, boiled down:
(§1)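 MICs were measured by CLSI broth microdilution against the S. aureus ATCC 29213 parent or its isogenic L3 mutants. The mutants had been selected earlier in vitro with oxazolidinones. Oxazolidinones and comparator antibiotics were tested. L3 mutations use staphylococcal numbering.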
A general note: Broth dilution looks for growth in wells or tubes with falling amounts of substance.

Assay [2] concerns Staphylococcus aureus. In words: Antibacterial activity against laboratory-derived Staphylococcus aureus ATCC 29213 harboring cfr-containing p42262 by broth microdilution method. In outline:
(§2)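 The S. aureus ATCC 29213 parent and its isogenic L3 mutants carried the cfr plasmid p42262, introduced by electroporation. The plasmid came from clinical strain 42262. MICs were then measured by CLSI broth microdilution against oxazolidinones and comparator antibiotics.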

Assay [3] deals with Staphylococcus aureus. In words: Antibacterial activity against laboratory-derived Staphylococcus aureus isolate 29213-2 harboring ribosomal protein L3 Gly155Arg/Met169Leu mutant by broth microdilution method. In outline: as §1
In assay [4] the test system is Staphylococcus aureus. In words: Antibacterial activity against laboratory-derived Staphylococcus aureus isolate 29213-1 harboring ribosomal protein L3 Gly155Arg mutant by broth microdilution method. The method, boiled down: as §1
Assay [5] relates to Staphylococcus aureus. In words: Antibacterial activity against clinical-derived Staphylococcus aureus isolate harboring ribosomal protein L3 deltaSer145/His146Tyr mutant by broth microdilution method. In outline:
(§3)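 MICs were measured by broth microdilution following CLSI guidelines against clinical cfr-positive S. aureus isolates. Oxazolidinones and comparator antibiotics were tested. Extra ribosomal mutations were identified by sequencing 23S rRNA domain V of all alleles and the rplC and rplD genes.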

Assay [6] relates to Staphylococcus aureus. The assay is described as follows: Antibacterial activity against clinical-derived Staphylococcus aureus isolate 42262 by broth microdilution method. In outline: as §3
Assay [7] concerns Staphylococcus aureus. In words: Antibacterial activity against clinical-derived Staphylococcus aureus isolate 51312 harboring ribosomal protein L3 deltaMet169-Gly174 mutant by broth microdilution method. The method, boiled down:
as §3

In assay [8] the test system is Staphylococcus aureus. The assay is described as follows: Antibacterial activity against laboratory-derived Staphylococcus aureus ATCC 29213 by broth microdilution method. In outline:
as §1

The test system of assay [9] is Staphylococcus aureus. The assay is described as follows: Antibacterial activity against laboratory-derived Staphylococcus aureus isolate 29213-2 harboring ribosomal protein L3 Gly155Arg/Met169Leu mutant and cfr-containing p42262 by broth microdilution method. The method, boiled down: as §2
Assay [10] has as its system Staphylococcus aureus. In words: Antibacterial activity against laboratory-derived Staphylococcus aureus isolate 29213-3 harboring ribosomal protein L3 deltaPhe127-His146 mutant and cfr-containing p42262 by broth microdilution method. In outline: as §2
Assay [11] relates to Staphylococcus aureus. The assay is described as follows: Antibacterial activity against laboratory-derived Staphylococcus aureus isolate 29213-1 harboring ribosomal protein L3 Gly155Arg mutant and cfr-containing p42262 by broth microdilution method. In outline:
as §2

For assay [12], the system named is Staphylococcus aureus. The assay is described as follows: Antibacterial activity against laboratory-generated cfr-transformed Staphylococcus aureus by broth microdilution method. The method, boiled down:
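Isogenic panel in the S. aureus ATCC 29213 background: wild-type parent and three laboratory-selected L3 mutants, each electroporated with cfr plasmid p42262 from clinical strain 42262. MICs were read by CLSI broth microdilution.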

Assay [13] deals with Staphylococcus aureus. The assay is described as follows: Antibacterial activity against cfr positive Staphylococcus aureus clinical isolate by broth microdilution method. The method, boiled down: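 MICs against clinical cfr-positive S. aureus isolates (groups 1–3 plus an environmental strain), by CLSI broth microdilution. Non-isogenic ATCC 29213 served as a linezolid-susceptible control strain. Isolates were also characterised by sequencing 23S rRNA domain V (all alleles), rplC (L3) and rplD (L4).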

One may read the MIC as the lowest concentration found to suppress growth. Read a low MIC as a more susceptible organism. Take `O=C(N[C@H](CO)[C@H](O)c1ccc([N+](=O)[O-])cc1)C(Cl)Cl` [CHLORAMPHENICOL]: the MIC is 8 µg/mL (≈ 24.8 µM) in assay [1]; > 64 µg/mL in [2]; 8 µg/mL (≈ 24.8 µM) in assay [3]; 8 µg/mL (≈ 24.8 µM) in assay [4]; > 64 µg/mL in assay [5]; > 64 µg/mL in assay [6]. Also, the minimum inhibitory concentration (MIC) was > 64 µg/mL in assay [7]; 8 µg/mL (≈ 24.8 µM) in assay [8]; > 64 µg/mL in assay [9]; > 64 µg/mL in assay [10]; > 64 µg/mL in assay [11].
Turning to `CC(=O)NC[C@H]1CN(c2ccc(N3CCOCC3)c(F)c2)C(=O)O1` [LINEZOLID], the MIC in assay [1] came to 8 µg/mL (≈ 23.7 µM); in assay [2], 16 µg/mL (≈ 47.4 µM); in assay [3] it was 8 µg/mL (≈ 23.7 µM); in assay [12], 8 µg/mL (≈ 23.7 µM); in assay [5], 32 µg/mL (≈ 94.9 µM); in assay [6] it was 16 µg/mL (≈ 47.4 µM). The MIC came to 64 µg/mL (≈ 190 µM) in assay [7]; 64 µg/mL (≈ 190 µM) in assay [9]; 64 µg/mL (≈ 190 µM) in assay [10]; 32 µg/mL (≈ 94.9 µM) in assay [11]; 8 µg/mL (≈ 23.7 µM) in assay [13].
`CC(=O)NC[C@H]1CN(c2ccc(-c3ccc(CNCc4cnn[nH]4)cc3)c(F)c2)C(=O)O1` [RADEZOLID]: the MIC was 2 µg/mL (≈ 4.56 µM) in [1]; 2 µg/mL (≈ 4.56 µM) in [2]; 2 µg/mL (≈ 4.56 µM) in assay [3]; 1 µg/mL (≈ 2.28 µM) in assay [4]; 4 µg/mL (≈ 9.12 µM) in assay [5]; 4 µg/mL (≈ 9.12 µM) in assay [6]. For the same compound, the MIC in [7] was 8 µg/mL (≈ 18.2 µM); in assay [8] it was 1 µg/mL (≈ 2.28 µM); in [9], 8 µg/mL (≈ 18.2 µM); in assay [10], 8 µg/mL (≈ 18.2 µM); in assay [11], 4 µg/mL (≈ 9.12 µM).
For the compound `Cn1nnc(-c2ccc(-c3ccc(N4C[C@H](CO)OC4=O)cc3F)cn2)n1` [TEDIZOLID], the MIC worked out at 2 µg/mL (≈ 5.4 µM) in [1]; 0.5 µg/mL (≈ 1.35 µM) in assay [2]; 2 µg/mL (≈ 5.4 µM) in assay [3]; 1 µg/mL (≈ 2.7 µM) in assay [4]; 1 µg/mL (≈ 2.7 µM) in assay [5]; 0.5 µg/mL (≈ 1.35 µM) in assay [6]. In addition, the MIC turned out to be 2 µg/mL (≈ 5.4 µM) in assay [7]; 0.5 µg/mL (≈ 1.35 µM) in [8]; 2 µg/mL (≈ 5.4 µM) in assay [9]; 2 µg/mL (≈ 5.4 µM) in assay [10]; 1 µg/mL (≈ 2.7 µM) in [11].
Consider `C=C[C@]1(C)C[C@@H](OC(=O)CSCCN(CC)CC)[C@]2(C)[C@H](C)CC[C@]3(CCC(=O)[C@H]32)[C@@H](C)[C@@H]1O` [TIAMULIN], for which the MIC in [1] was 4 µg/mL (≈ 8.1 µM); in [2] it was > 64 µg/mL; in assay [3] it was 4 µg/mL (≈ 8.1 µM); in assay [4], 8 µg/mL (≈ 16.2 µM); in assay [5], > 64 µg/mL; in assay [6], > 64 µg/mL. For the same compound, the MIC is > 64 µg/mL in assay [7]; 0.5 µg/mL (≈ 1.01 µM) in assay [8]; > 64 µg/mL in assay [9]; > 64 µg/mL in assay [10]; > 64 µg/mL in [11].

(Values after ChEMBL document CHEMBL1687803, “Elevated linezolid resistance in clinical cfr-positive Staphylococcus aureus isolates is associated with co-occurring mutations in ribosomal protein L3” (2010).)
